Measurements published in publication PMC6720533 (Biomolecules & Therapeutics, 2019).

Key:
[1] = target: CK2α2 (Homo sapiens, UniProt P19784); assay: Kinase activity screening; assay type: biochemical; conditions: FX-9 at 2.5 μM, ATP at Km (10 μM)
In short: (§1)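 Radiometric substrate-phosphorylation screen covering a panel of 58 human kinases run by a contract service. […] Activity is given as a percentage of mean activity in positive control samples (100%). Values <30% were scored strong hits, 30–70% partial hits and >70% no hit.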

[2] = target: PKG1α (Homo sapiens, UniProt Q13976); assay: Kinase activity screening; assay type: biochemical; conditions: FX-9 at 2.5 μM, ATP at Km (90 μM)
In short: (§2)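 Radiometric kinase-panel screen of 58 human kinases, measuring substrate phosphorylation. […] Activity is given as % of the mean positive-control kinase activity (100%). Below 30% counts as a strong hit, 30–70% as a partial hit, and above 70% as no hit.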

[3] = target: JAK2 (Homo sapiens, UniProt O60674); assay: Kinase activity screening; assay type: biochemical; conditions: FX-9 at 2.5 μM, ATP at Km (45 μM)
In short: as §1

[4] = tested on: CEM cells; assay: Proliferation, viable cell count by trypan blue exclusion; assay type: cell-based, human; conditions: 72 h
In short: (§3)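 Human B-ALL (SEM, RS4;11) and T-ALL (Jurkat, CEM) lines were grown with 10% heat-inactivated FBS and penicillin/streptomycin at 37°C, 5% CO2. Cells took test compound at 0.1–5.0 μM (methods: 0.5–5.0 μM) or DMSO for up to 72 h. Viable cells were counted by trypan blue exclusion and expressed relative to control (100%). IC50 came from three separate experiments, each in triplicate.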

[5] = target: PI3 Kinase (p110a/p85a) (Homo sapiens, UniProt P42336); assay: Kinase activity screening; assay type: biochemical; conditions: FX-9 at 2.5 μM, ATP at Km (200 μM)
In short: as §1

[6] = target: Rsk1 (Homo sapiens, UniProt Q15418); assay: Kinase activity screening; assay type: biochemical; conditions: FX-9 at 2.5 μM, ATP at Km (45 μM)
In short: as §2

[7] = tested on: B- and T-ALL cells; assay: Proliferation, viable cell count by trypan blue exclusion; assay type: cell-based; conditions: Homo sapiens, read-out: IC50 values against B- and T-ALL cells
In short: as §3

[8] = target: TAK1 (Homo sapiens, UniProt O43318); assay: Kinase activity screening; assay type: biochemical; conditions: FX-9 at 2.5 μM, ATP at Km (45 μM)
In short: as §2

[9] = target: ALK (Homo sapiens, UniProt Q9UM73); assay: Kinase activity screening; assay type: biochemical; conditions: FX-9 at 2.5 μM, ATP at Km (200 μM)
In short: as §1

[10] = tested on: Jurkat cells; assay: Apoptosis, Annexin V FITC / propidium iodide flow cytometry; assay type: cell-based, human; conditions: 5 μM, 72 h, DMSO 18.7%
[11] = target: CK1γ1 (Homo sapiens, UniProt Q9HCP0); assay: Kinase activity screening; assay type: biochemical; conditions: FX-9 at 2.5 μM, ATP at Km (15 μM)
In short: as §1

[12] = target: LOK (Homo sapiens, UniProt O94804); assay: Kinase activity screening; assay type: biochemical; conditions: FX-9 at 2.5 μM, ATP at Km (120 μM)
In short: as §1

[13] = target: MSK2 (Homo sapiens, UniProt O75676); assay: Kinase activity screening; assay type: biochemical; conditions: FX-9 at 2.5 μM, ATP at Km (45 μM)
In short: as §1

[14] = target: Fyn (Homo sapiens, UniProt P06241); assay: Kinase activity screening; assay type: biochemical; conditions: FX-9 at 2.5 μM, ATP at Km (70 μM)
In short: as §1

[15] = target: PKCα (Homo sapiens, UniProt P17252); assay: Kinase activity screening; assay type: biochemical; conditions: FX-9 at 2.5 μM, ATP at Km (45 μM)
In short: as §1

[16] = target: IKKα (Homo sapiens, UniProt O15111); assay: Kinase activity screening; assay type: biochemical; conditions: FX-9 at 2.5 μM, ATP at Km (10 μM)
In short: as §1

[17] = target: PAK2 (Homo sapiens, UniProt Q13177); assay: Kinase activity screening; assay type: biochemical; conditions: FX-9 at 2.5 μM, ATP at Km (90 μM)
In short: as §1

[18] = target: CaMKI (Homo sapiens, UniProt Q14012); assay: Kinase activity screening; assay type: biochemical; conditions: FX-9 at 2.5 μM, ATP at Km (200 μM)
In short: as §1

[19] = target: GSK3β (Homo sapiens, UniProt P49841); assay: Kinase activity screening; assay type: biochemical; conditions: FX-9 at 2.5 μM, ATP at Km (15 μM)
In short: as §1

[20] = target: MEK1 (Homo sapiens, UniProt Q02750); assay: Kinase activity screening; assay type: biochemical; conditions: FX-9 at 2.5 μM, ATP at Km (10 μM)
In short: as §1

[21] = target: CDK2/cyclinA (Homo sapiens, UniProt P24941); assay: Kinase activity screening; assay type: biochemical; conditions: FX-9 at 2.5 μM, ATP at Km (45 μM)
In short: as §1

[22] = target: Aurora-A (Homo sapiens, UniProt O14965); assay: Kinase activity screening; assay type: biochemical; conditions: FX-9 at 2.5 μM, ATP at Km (15 μM)
In short: as §1

[23] = tested on: cleaved caspase 3; assay: Western blot, SEM cells; assay type: cell-based, human; conditions: 2.5 μM and 5.0 μM, 48 h
In short: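 SEM and RS4;11 cells were exposed to 2.5 or 5.0 μM test compound, or DMSO, for 48 h. Lysates of 1–5×10^6 cells were made in RIPA buffer with sonication. Cleaved caspase 3 was detected by western blot on PVDF with near-infrared imaging, using GAPDH as loading control.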

[24] = tested on: RS4;11 cells; assay: Apoptosis, Annexin V FITC / propidium iodide flow cytometry; assay type: cell-based, human; conditions: RS4;11, 5 μM, 72 h; DMSO 11.7%
[25] = target: IRAK4 (Homo sapiens, UniProt Q9NWZ3); assay: Kinase activity screening; assay type: biochemical; conditions: FX-9 at 2.5 μM, ATP at Km (200 μM)
In short: as §1

[26] = target: Pim-1 (Homo sapiens, UniProt P11309); assay: Kinase activity screening; assay type: biochemical; conditions: FX-9 at 2.5 μM, ATP at Km (90 μM)
In short: as §2

[27] = target: Abl (Homo sapiens, UniProt P00519); assay: Kinase activity screening; assay type: biochemical; conditions: FX-9 at 2.5 μM, ATP at Km (45 μM)
In short: as §1

[28] = target: SAPK2a (Homo sapiens, UniProt Q16539); assay: Kinase activity screening; assay type: biochemical; conditions: FX-9 at 2.5 μM, ATP at Km (90 μM)
In short: as §2

[29] = tested on: pAKT; assay: Western blot, SEM cells; assay type: cell-based, human; conditions: 2.5 μM or 5.0 μM, 48 h
In short: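 SEM or RS4;11 cells took DMSO, 2.5 or 5.0 μM test compound for 48 h. Cells (1–5×10^6) were lysed in RIPA buffer with sonication, run on SDS gels, blotted to PVDF and imaged by near-infrared fluorescence. Bands were normalised to GAPDH, and the phospho/total protein ratio was set relative to DMSO control (=1).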

[30] = target: MAPKAP-K2 (Homo sapiens, UniProt P49137); assay: Kinase activity screening; assay type: biochemical; conditions: FX-9 at 2.5 μM, ATP at Km (90 μM)
In short: as §1

[31] = target: CHK1 (Homo sapiens, UniProt O14757); assay: Kinase activity screening; assay type: biochemical; conditions: FX-9 at 2.5 μM, ATP at Km (90 μM)
In short: as §1

Sequence of Abl (P00519 whole entry): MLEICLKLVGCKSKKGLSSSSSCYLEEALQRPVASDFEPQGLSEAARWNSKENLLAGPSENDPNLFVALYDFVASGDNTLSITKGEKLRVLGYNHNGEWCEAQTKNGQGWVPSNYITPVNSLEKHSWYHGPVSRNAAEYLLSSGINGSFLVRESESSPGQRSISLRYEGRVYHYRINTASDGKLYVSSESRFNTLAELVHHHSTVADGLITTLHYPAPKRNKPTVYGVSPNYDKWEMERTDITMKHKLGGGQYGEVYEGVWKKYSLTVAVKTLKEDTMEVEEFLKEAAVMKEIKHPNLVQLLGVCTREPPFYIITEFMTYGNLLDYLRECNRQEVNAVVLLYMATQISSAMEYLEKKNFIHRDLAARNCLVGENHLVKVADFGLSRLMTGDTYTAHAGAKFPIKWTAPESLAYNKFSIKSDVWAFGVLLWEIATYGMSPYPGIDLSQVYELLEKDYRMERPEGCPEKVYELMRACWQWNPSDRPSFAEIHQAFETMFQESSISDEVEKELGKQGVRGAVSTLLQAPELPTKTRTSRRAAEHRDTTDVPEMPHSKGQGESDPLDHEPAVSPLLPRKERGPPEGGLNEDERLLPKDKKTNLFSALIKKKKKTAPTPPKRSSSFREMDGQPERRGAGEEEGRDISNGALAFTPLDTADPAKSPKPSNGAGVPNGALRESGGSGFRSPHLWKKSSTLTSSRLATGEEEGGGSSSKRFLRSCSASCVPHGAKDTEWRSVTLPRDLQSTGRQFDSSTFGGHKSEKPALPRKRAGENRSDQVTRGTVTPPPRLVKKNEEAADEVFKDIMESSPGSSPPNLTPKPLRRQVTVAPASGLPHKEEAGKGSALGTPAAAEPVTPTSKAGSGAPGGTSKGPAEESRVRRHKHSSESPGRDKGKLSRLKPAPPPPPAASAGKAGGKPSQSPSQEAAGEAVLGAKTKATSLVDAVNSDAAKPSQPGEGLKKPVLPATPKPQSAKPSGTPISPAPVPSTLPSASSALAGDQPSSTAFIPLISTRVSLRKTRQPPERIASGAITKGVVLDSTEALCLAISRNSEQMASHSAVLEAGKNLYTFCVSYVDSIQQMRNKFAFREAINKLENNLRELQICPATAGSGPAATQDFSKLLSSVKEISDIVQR
Sequence of IKKα (O15111 whole entry): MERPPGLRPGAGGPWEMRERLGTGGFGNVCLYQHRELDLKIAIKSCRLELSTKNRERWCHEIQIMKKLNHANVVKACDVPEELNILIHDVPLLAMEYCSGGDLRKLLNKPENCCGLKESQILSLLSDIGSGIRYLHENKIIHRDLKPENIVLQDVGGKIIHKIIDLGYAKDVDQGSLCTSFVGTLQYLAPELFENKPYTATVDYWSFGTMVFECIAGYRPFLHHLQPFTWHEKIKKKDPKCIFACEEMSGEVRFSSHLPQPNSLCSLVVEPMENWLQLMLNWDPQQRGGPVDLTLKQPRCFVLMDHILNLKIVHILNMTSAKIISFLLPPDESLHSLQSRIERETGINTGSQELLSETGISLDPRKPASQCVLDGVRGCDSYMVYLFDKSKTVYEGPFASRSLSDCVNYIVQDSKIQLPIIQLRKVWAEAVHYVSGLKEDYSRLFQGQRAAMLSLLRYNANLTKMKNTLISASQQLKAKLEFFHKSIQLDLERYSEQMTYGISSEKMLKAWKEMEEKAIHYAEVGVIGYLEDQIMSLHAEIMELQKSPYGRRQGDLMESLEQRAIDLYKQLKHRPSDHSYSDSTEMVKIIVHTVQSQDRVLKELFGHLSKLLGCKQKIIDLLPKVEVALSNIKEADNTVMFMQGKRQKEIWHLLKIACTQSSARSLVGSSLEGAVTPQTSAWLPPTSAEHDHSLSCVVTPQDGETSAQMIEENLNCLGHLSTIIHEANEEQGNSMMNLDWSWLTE
Sequence of TAK1 (O43318 1-303 limits assumed): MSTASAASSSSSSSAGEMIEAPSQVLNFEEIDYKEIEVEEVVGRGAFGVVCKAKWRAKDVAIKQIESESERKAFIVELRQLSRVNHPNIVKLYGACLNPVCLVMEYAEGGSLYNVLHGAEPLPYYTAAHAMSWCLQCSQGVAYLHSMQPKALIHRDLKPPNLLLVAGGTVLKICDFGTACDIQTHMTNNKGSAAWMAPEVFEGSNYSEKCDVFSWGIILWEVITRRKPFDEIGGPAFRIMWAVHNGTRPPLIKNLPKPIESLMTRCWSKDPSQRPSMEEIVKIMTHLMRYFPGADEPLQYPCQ
Sequence of GSK3β (P49841 whole entry): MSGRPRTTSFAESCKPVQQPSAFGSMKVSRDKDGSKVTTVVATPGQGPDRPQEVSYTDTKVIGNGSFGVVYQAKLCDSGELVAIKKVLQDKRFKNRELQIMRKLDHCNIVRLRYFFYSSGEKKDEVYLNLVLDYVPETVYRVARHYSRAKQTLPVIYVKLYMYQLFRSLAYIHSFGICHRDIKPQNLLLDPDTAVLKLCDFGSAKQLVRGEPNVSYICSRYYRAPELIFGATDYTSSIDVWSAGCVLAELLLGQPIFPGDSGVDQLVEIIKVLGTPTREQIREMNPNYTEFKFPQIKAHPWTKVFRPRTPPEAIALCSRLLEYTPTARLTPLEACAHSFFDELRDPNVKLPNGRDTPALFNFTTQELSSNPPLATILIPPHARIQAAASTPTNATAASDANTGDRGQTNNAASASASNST
Sequence of CaMKI (Q14012 whole entry): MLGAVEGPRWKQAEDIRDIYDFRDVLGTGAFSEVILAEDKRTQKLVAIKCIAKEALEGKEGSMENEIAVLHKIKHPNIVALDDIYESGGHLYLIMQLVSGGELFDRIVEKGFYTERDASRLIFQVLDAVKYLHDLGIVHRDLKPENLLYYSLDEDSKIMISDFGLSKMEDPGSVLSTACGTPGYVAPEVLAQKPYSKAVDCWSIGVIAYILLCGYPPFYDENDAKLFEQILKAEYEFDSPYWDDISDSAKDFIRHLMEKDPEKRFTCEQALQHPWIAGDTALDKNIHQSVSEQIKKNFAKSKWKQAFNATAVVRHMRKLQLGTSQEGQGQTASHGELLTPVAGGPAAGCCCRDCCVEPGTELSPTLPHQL
Sequence of MSK2 (O75676 whole entry): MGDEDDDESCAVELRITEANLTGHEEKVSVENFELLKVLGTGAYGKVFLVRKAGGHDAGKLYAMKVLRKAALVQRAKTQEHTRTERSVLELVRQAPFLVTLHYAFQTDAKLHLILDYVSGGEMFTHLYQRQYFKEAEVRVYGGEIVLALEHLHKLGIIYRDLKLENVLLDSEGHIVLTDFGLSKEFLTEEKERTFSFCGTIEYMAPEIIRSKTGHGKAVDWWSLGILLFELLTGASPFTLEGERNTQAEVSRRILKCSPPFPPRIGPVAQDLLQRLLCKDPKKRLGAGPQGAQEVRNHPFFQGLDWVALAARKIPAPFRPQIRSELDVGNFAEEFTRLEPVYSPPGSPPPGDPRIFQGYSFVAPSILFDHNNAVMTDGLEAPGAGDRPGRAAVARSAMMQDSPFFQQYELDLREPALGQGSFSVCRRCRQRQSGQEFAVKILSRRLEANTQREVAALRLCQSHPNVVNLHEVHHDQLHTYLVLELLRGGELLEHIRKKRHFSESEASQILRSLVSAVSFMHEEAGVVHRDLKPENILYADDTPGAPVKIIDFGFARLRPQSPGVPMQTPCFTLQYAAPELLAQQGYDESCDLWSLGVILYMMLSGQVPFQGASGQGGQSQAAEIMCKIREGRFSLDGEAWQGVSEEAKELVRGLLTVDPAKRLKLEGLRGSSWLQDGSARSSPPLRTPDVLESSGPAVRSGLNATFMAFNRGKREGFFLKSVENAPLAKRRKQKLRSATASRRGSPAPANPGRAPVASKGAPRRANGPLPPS
Sequence of CHK1 (O14757 whole entry): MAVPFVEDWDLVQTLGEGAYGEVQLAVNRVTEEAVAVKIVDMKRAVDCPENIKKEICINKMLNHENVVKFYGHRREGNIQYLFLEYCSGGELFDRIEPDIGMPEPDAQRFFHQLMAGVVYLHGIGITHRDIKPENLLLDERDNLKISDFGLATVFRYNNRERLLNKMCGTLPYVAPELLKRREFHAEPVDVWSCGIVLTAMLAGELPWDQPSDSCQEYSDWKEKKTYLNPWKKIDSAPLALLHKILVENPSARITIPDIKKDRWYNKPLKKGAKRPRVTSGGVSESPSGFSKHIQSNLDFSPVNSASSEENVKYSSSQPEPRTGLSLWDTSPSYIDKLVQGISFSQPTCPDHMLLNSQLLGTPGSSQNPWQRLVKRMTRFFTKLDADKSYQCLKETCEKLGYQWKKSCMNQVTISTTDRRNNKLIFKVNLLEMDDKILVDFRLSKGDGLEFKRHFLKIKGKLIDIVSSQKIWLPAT

Kinase activity (% control) [1]: 95 % control | Kinase activity (% control) [2]: 98 % control | Kinase activity (% control) [3]: 111 % control | Kinase activity (% control) [5]: 101 % control | Kinase activity (% control) [6]: 95 % control | Kinase activity (% control) [8]: 87 % control | Kinase activity (% control) [9]: 112 % control | Kinase activity (% control) [11]: 98 % control | Kinase activity (% control) [12]: 101 % control | Kinase activity (% control) [13]: 89 % control | Kinase activity (% control) [14]: 97 % control | Kinase activity (% control) [15]: 99 % control | Kinase activity (% control) [16]: 91 % control | Kinase activity (% control) [17]: 88 % control | Kinase activity (% control) [18]: 100 % control | Kinase activity (% control) [19]: 88 % control | Kinase activity (% control) [20]: 90 % control | Kinase activity (% control) [21]: 90 % control | Kinase activity (% control) [22]: 92 % control | Kinase activity (% control) [25]: 95 % control | Kinase activity (% control) [26]: 99 % control | Kinase activity (% control) [27]: 96 % control | Kinase activity (% control) [28]: 98 % control | Kinase activity (% control) [30]: 87 % control | Kinase activity (% control) [31]: 94 % control
SMILES: Cc1ccc(-c2cc3ccccc3c(N)n2)cc1 [FX-9, 3-(p-Tolyl)isoquinolin-1-amine]
Proliferation compared to control cells (100%) ([4]; CEM, 2.5 μM): 24.1% | IC50 ([4]; Homo sapiens, CCRF-CEM, read-out: IC50 based on proliferation): 1940 ± 30 nM | IC50 [7]: 540 to 1940 nM | Apoptosis (total of early apoptotic and late apoptotic and necrotic cells) [10]: 48.7% | cleaved caspase 3 protein (western blot) [23]: increased amount of cleaved caspase 3 | Apoptosis (total of early apoptotic and late apoptotic and necrotic cells) [24]: 84.6% | pAKT level (western blot) [29]: reduced
